# Experimental data: ChEMBL document CHEMBL1129794, “Synthesis and evaluation of 2-[(5-methylbenz-1-ox-4-azin-6-yl)imino]imidazoline, a potent, peripherally acting alpha 2 adrenoceptor agonist” (J Med Chem, 1996)
# How the values were obtained:
# [1] = target: T1, Alpha-2A adrenergic receptor (Homo sapiens, UniProt P08913); assay: Compound was tested in vitro for binding affinity against Alpha-2A adrenergic receptor from cloned human C-10 receptor transfected into Chinese hamster ovary (CHO) cells; type: cell-based
# T1 sequence (P08913 whole entry): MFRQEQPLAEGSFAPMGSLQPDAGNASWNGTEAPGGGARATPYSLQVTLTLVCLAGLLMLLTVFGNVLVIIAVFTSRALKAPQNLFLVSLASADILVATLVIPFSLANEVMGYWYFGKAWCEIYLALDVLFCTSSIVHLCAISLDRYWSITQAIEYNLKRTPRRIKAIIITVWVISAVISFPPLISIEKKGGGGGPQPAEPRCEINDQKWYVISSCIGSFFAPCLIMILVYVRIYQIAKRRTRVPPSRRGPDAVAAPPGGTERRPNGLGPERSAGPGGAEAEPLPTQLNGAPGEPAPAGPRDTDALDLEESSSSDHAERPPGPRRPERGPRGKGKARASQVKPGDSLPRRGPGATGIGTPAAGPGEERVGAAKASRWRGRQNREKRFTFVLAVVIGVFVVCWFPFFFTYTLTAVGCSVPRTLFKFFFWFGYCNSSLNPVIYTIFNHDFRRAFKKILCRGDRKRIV
# Method in brief: (§1)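 Membrane binding using cloned receptors expressed in transfected CHO cells: alpha-2A human C-10, alpha-2B rat RNG, alpha-2C human C-2.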
# [2] = pKa value determined in the presence of the partition solvent for guanidine subunit.; type: physicochemical
# Method in brief: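 Potentiometric titration: compound dissolved, solution titrated to predetermined final pH; pKa measured in water and again with octanol or dodecane added before titration; log P derived from shift between aqueous pKa and pKa in presence of partition solvent.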
# [3] = target: T2, Adrenergic receptor alpha-2 (Homo sapiens, UniProt P08913+P18825+P18089); assay: Compound was tested for concentration that produced 50% contractile response relative to maximum response to norepinephrine for Alpha-2 adrenergic receptor in rabbit vas deferens; type: functional, tissue-based, Oryctolagus cuniculus; settings: target entry is the homologue from another species
# T2 sequence (P08913 whole entry): T1 sequence (P08913 whole entry)
# T2 sequence (P18825 whole entry): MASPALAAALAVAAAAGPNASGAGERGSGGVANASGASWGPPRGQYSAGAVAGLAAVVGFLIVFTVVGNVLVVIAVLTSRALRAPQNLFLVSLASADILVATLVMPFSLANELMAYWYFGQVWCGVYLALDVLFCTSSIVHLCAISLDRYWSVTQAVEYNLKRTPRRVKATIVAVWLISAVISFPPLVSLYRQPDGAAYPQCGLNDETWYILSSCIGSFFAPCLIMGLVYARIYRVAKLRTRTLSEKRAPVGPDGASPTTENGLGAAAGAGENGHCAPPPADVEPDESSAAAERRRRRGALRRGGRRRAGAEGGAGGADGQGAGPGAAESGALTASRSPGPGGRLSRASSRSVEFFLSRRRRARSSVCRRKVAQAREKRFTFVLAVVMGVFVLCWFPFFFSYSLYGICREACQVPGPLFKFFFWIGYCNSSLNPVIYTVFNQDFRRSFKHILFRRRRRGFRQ
# T2 sequence (P18089 whole entry): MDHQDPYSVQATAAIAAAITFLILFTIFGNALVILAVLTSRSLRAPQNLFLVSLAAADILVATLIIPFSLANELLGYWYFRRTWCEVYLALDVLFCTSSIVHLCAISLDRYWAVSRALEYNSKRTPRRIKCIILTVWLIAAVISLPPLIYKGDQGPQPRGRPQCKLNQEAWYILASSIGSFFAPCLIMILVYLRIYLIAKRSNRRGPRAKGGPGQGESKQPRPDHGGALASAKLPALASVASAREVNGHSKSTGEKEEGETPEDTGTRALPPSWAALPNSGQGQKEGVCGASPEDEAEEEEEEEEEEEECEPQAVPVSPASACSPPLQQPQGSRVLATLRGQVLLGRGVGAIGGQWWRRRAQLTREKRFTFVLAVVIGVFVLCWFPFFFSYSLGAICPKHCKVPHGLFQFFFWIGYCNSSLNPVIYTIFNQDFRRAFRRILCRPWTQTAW
# [4] = target: T3, Alpha-2C adrenergic receptor (Homo sapiens, UniProt P18825); assay: Compound was tested in vitro for binding affinity against Alpha-2C adrenergic receptor from cloned human C-2 receptor transfected into Chinese hamster ovary (CHO) cells; type: cell-based; method in brief: as §1
# T3 sequence (P18825 whole entry): T2 sequence (P18825 whole entry)
# [5] = target: T4, Alpha-2B adrenergic receptor (Rattus norvegicus, UniProt P19328); assay: Compound was tested in vitro for binding affinity against Alpha-2B adrenergic receptor from cloned rat RNG receptor transfected into Chinese hamster ovary (CHO) cells; type: cell-based; method in brief: as §1
# T4 sequence (P19328 whole entry): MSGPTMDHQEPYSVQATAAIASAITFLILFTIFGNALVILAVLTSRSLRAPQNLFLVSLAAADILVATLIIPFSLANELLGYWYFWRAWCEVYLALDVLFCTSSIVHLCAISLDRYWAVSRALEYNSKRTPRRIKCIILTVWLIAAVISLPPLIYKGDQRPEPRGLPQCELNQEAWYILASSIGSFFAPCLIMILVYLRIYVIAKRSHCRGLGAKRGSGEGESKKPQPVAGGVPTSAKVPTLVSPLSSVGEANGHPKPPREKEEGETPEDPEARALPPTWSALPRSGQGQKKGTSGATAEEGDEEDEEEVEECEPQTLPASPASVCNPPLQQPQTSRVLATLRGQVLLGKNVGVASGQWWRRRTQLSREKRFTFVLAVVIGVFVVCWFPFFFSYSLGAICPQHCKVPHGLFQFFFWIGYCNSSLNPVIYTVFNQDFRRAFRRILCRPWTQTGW
# [6] = target: T5, Adrenergic receptor alpha-1 (Homo sapiens, UniProt P35348+P25100+P35368); assay: Compound was tested for binding affinity based on dissociation constant of Alpha-1 adrenergic receptor; type: protein assay
# T5 sequence (P35348 whole entry): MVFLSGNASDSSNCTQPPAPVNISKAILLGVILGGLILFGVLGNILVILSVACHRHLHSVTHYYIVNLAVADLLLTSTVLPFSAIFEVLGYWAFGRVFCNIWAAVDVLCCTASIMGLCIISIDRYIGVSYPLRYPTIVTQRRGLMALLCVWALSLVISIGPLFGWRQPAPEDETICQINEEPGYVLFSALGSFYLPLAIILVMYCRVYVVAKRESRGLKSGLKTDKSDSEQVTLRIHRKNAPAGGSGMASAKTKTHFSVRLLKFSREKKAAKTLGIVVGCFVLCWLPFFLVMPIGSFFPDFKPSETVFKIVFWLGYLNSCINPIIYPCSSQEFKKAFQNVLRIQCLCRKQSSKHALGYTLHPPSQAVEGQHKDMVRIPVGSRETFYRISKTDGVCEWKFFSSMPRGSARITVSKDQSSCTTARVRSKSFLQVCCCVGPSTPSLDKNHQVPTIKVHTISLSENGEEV
# T5 sequence (P25100 whole entry): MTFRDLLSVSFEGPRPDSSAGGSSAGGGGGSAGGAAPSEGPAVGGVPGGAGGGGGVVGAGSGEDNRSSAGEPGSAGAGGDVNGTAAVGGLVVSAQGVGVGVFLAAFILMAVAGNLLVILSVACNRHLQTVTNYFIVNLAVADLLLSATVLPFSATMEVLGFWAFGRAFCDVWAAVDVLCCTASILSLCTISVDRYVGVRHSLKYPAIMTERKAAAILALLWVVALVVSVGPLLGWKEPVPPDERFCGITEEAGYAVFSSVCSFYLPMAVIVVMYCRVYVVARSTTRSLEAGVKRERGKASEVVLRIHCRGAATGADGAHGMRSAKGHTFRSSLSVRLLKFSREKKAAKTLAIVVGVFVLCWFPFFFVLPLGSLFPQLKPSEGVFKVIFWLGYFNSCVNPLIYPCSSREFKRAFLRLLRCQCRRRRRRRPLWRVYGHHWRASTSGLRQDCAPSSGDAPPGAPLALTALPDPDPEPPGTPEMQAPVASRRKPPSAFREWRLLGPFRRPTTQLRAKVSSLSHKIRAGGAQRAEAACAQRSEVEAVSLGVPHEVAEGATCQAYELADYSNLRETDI
# T5 sequence (P35368 whole entry): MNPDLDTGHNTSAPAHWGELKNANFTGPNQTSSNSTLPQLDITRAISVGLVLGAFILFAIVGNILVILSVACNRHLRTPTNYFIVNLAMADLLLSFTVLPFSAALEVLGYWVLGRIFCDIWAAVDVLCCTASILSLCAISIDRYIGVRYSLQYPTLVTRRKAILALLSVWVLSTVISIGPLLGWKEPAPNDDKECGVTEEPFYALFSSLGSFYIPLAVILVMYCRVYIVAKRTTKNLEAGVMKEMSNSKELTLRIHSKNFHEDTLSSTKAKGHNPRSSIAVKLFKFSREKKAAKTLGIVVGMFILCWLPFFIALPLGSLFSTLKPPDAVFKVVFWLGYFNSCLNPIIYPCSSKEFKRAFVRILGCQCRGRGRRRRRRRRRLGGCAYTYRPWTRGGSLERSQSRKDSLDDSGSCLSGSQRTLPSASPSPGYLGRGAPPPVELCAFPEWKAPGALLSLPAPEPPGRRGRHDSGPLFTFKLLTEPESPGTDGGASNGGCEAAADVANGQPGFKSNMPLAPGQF
Compound,Ki [1],pKa [2],EC50 [3],Ki [4],Ki [5],Ki [6]
Cc1c(NC2=NCCN2)ccc2nccnc12,2 nM,9.4,0.26 nM,27 nM,17 nM,–
Cc1c(NC2=NCCN2)ccc2c1NCCO2,–,11.1,1.2 nM,–,–,470 nM
Cc1c(NC2=NCCN2)ccc2c1NCCN2,–,11.3,3.5 nM,120 nM,–,–
Nc1cc(Cl)c(N=C2NCCN2)c(Cl)c1 [APRACLONIDINE],–,–,–,30 nM,–,180 nM
